≈ marks a conversion by molar mass, not a printed value.
Experiments:
[1] = tested on: Pseudomonas aeruginosa; assay: Antimicrobial activity against Pseudomonas aeruginosa PAO1 incubated at 35 degC for 20 hrs by microdilution broth method; type: functional; settings: PAO1, 20 h
Method in brief: (§1)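 Broth microdilution per NCCLS in cation-adjusted Mueller-Hinton broth. Each compound serially diluted two-fold, and each […] inoculated at 5×10^4 CFU per 0.1 mL well. Plates incubated 35 °C for 20 h, then MIC scored.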

[2] = tested on: Pseudomonas aeruginosa; assay: Antimicrobial activity against Pseudomonas aeruginosa YYI65 (deltamexB) incubated at 35 degC for 20 hrs by microdilution broth method; type: functional; settings: YYI65, 20 h; method in brief: as §1
[3] = tested on: Pseudomonas aeruginosa; assay: Antimicrobial activity against Pseudomonas aeruginosa ATCC 25619 incubated at 35 degC for 20 hrs by microdilution broth method; type: functional; settings: ATCC 25619, 20 h; method in brief: as §1
[4] = tested on: Pseudomonas aeruginosa; assay: Antimicrobial activity against Pseudomonas aeruginosa SR 27156 incubated at 35 degC for 20 hrs by microdilution broth method; type: functional; settings: SR 27156, 20 h; method in brief: as §1
[5] = target: T1, Phospho-N-acetylmuramoyl-pentapeptide-transferase (Staphylococcus aureus, UniProt P0C1R8); assay: Inhibition of Staphylococcus aureus MraY using UDP-MurNAc-dansylpentapeptide substrate assessed as formation of dansylated lipid I incubated for 3 to 4 hrs by fluorometric assay
T1 sequence (P0C1R8 whole entry): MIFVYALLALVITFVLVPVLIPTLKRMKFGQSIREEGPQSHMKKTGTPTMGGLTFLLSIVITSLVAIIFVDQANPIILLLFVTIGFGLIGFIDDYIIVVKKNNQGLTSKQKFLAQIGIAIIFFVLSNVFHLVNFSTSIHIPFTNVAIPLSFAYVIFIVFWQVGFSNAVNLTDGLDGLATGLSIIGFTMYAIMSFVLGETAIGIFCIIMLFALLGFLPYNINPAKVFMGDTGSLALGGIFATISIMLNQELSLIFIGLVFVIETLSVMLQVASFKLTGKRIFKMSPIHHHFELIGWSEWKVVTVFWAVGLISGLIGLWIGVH
Method in brief: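 Purified S. aureus MraY with UDP-MurNAc-dansylpentapeptide as substrate. Dansylated lipid I formation followed as fluorescence enhancement at ex 355 nm / em 535 nm. IC50 reported.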

`C[C@H](NC(=O)N[C@@H](Cc1c[nH]c2ccccc12)C(=O)O)C(=O)N[C@H](C(=O)N/C=C1\O[C@@H](n2ccc(=O)[nH]c2=O)[C@H](O)[C@@H]1O)[C@H](C)N(C)C(=O)[C@H](Cc1cccc(O)c1)NC(=O)CN` showed an MIC [1] greater than 32 µg/mL, an MIC [2] of 16 µg/mL (≈ 18.2 µM) and an MIC [3] of 32 µg/mL (≈ 36.5 µM). The MIC [4] was 16 µg/mL (≈ 18.2 µM) and the IC50 [5] was 0.022 µM.
In the case of `C[C@H](NC(=O)N[C@@H](Cc1c[nH]c2ccccc12)C(=O)O)C(=O)N[C@@H](C(=O)N/C=C1\O[C@@H](n2ccc(=O)[nH]c2=O)[C@H](O)[C@@H]1O)[C@H](C)N(C)C(=O)[C@H](Cc1cccc(O)c1)NC(=O)CN`, the MIC [1] is reported as greater than 32 µg/mL, the MIC [2] is reported as greater than 32 µg/mL and the MIC [3] is reported as greater than 32 µg/mL. The MIC [4] was greater than 32 µg/mL and the IC50 [5] was 0.65 µM.
`C[C@H](N)C(=O)N(C)[C@@H](C)[C@H](NC(=O)[C@H](C)NC(=O)N[C@@H](Cc1c[nH]c2ccccc12)C(=O)O)C(=O)N/C=C1/C[C@@H](O)[C@H](n2ccc(=O)[nH]c2=O)O1` [PACIDAMYCIN D] gave an MIC [1] of 64 µg/mL (≈ 89.9 µM), an MIC [2] of 16 µg/mL (≈ 22.5 µM) and an MIC [3] of 16 µg/mL (≈ 22.5 µM). For the same compound, the MIC [4] was 16 µg/mL (≈ 22.5 µM) and the IC50 [5] was 0.022 µM.
In the case of `C[C@H](NC(=O)N[C@@H](Cc1c[nH]c2ccccc12)C(=O)O)C(=O)N[C@H](C(=O)N/C=C1\O[C@@H](n2ccc(=O)[nH]c2=O)[C@H](O)[C@@H]1O)[C@H](C)N(C)C(=O)[C@H](Cc1ccc(O)cc1)NC(=O)CN`, the MIC [1] is reported as greater than 32 µg/mL, the MIC [2] is reported as greater than 32 µg/mL and the MIC [3] is reported as greater than 32 µg/mL. The MIC [4] was greater than 32 µg/mL and the IC50 [5] was 4 µM.
`C[C@H](NC(=O)N[C@@H](Cc1c[nH]c2ccccc12)C(=O)O)C(=O)N[C@H](C(=O)N/C=C1\O[C@@H](n2ccc(=O)[nH]c2=O)[C@H](O)[C@@H]1O)[C@H](C)N(C)C(=O)CN` gave an MIC [1] greater than 32 µg/mL, an MIC [2] greater than 32 µg/mL and an MIC [3] greater than 32 µg/mL. For the same compound, the MIC [4] was greater than 32 µg/mL and the IC50 [5] was 0.065 µM.
For `C[C@H](N)C(=O)N(C)[C@@H](C)[C@H](NC(=O)[C@H](C)NC(=O)N[C@@H](Cc1c[nH]c2ccccc12)C(=O)O)C(=O)N/C=C1\O[C@@H](n2ccc(=O)[nH]c2=O)[C@H](O)[C@@H]1O`, the MIC [1] was 32 µg/mL (≈ 44 µM), the MIC [2] was 8 µg/mL (≈ 11 µM) and the MIC [3] was 16 µg/mL (≈ 22 µM). It also gave an MIC [4] of 16 µg/mL (≈ 22 µM) and an IC50 [5] of 0.042 µM.
In the case of `C[C@H](N)C(=O)N(C)[C@@H](C)[C@@H](NC(=O)[C@H](C)NC(=O)N[C@@H](Cc1c[nH]c2ccccc12)C(=O)O)C(=O)N/C=C1\O[C@@H](n2ccc(=O)[nH]c2=O)[C@H](O)[C@@H]1O`, the MIC [1] is reported as greater than 32 µg/mL, the MIC [2] is reported as greater than 32 µg/mL and the MIC [3] is reported as greater than 32 µg/mL. It also gave an MIC [4] greater than 32 µg/mL and an IC50 [5] of 4 µM.
Work on `C[C@H](NC(=O)N[C@@H](Cc1c[nH]c2ccccc12)C(=O)O)C(=O)N[C@@H](C(=O)N/C=C1\O[C@@H](n2ccc(=O)[nH]c2=O)[C@H](O)[C@@H]1O)[C@H](C)N(C)C(=O)[C@@H](Cc1cccc(O)c1)NC(=O)CN` yielded an MIC [1] greater than 32 µg/mL, an MIC [2] greater than 32 µg/mL and an MIC [3] greater than 32 µg/mL. The MIC [4] was greater than 32 µg/mL and the IC50 [5] was 8.9 µM.

— ChEMBL document CHEMBL2046349, “Synthesis of pacidamycin analogues via an Ugi-multicomponent reaction” (Bioorg Med Chem Lett, 2012)
